RGS4 act: potentiators or activators of RGS4; HEK293 M3R/inducible RGS4, carbachol calcium flux Fluo4; active compounds read low; B-score at 10 µM; actives 0.92% (n = 310,000); AID 463111;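 active = B-score of the integrated calcium signal more than 4 SD below the library mean, with starting fluorescence not abnormally high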;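 also: negative B-score means reduced calcium response which marks RGS4 activation or potentiation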
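test system = M3R-expressing HEK293 line, RGS4 induced by doxycycline | probe or stimulus = carbachol at ECmax as muscarinic agonist stimulus | timing = dye loading 30 min 37 °C, buffer rest 30 min RT | signal = calcium dye Fluo4 fluorescence | evaluation = B score from integrated fluorescence ratio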
RGS4 block: human RGS4 inhibition; P49798; HEK293 M3R/RGS4 inducible, Fluo-4 calcium flux; active compounds read high; triggered by carbachol at its EC20; B-score at 10 µM; actives 0.45% (n = 310,000);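 active = B-score, a plate-corrected calcium signal, over three deviations above library mean, with baseline fluorescence within five deviations of library mean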;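 also: RGS4 expression induced by doxycycline in cells with stable M3 receptor; B-score is computed from the integrated fluorescence ratio over baseline after carbachol; higher B-score means a larger calcium signal and so more RGS4 inhibition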
Target sequence (P49798 whole entry, looked up): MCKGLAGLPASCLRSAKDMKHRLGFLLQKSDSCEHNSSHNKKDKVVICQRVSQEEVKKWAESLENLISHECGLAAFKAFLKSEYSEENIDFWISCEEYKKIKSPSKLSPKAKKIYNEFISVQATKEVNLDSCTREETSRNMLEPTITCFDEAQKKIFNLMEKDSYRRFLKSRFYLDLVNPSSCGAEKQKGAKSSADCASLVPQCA
MrgX1 agonist: human MrgX1 receptor agonism, primary screen | Q96LB2 | MrgX1-HEK293 cells, Fluo-4 calcium fluorescence, agonist mode; active compounds read high | B-score at 10 µM | actives 0.44% (n = 310,000) | AID 588627;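 active = calcium response B-score plate-corrected fluorescence ratio at least 3 library SD, with starting fluorescence B-score inside 5 SD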
Target sequence (Q96LB2 whole entry, looked up): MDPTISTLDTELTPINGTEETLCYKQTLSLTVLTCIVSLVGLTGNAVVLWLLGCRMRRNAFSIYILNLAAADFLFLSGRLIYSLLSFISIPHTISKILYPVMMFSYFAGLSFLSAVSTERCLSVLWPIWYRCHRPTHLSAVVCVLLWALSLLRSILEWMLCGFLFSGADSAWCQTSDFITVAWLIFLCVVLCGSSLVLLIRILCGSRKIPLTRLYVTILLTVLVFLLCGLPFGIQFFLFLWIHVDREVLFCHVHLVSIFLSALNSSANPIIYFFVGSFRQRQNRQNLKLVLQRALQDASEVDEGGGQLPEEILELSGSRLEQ
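Material: HEK293 cells stably expressing human MrgX1 receptor | Quantity: 15,000 cells per well | Times: Cells plated overnight, dye loaded 0.5 h 37 °C, 0.5 h room temperature | Measured by: Kinetic Fluo-4 NW fluorescence of intracellular calcium | Control set: Positive and negative controls per plate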
MrgX1 antagonist: human MrgX1 receptor antagonism, primary screen; Q96LB2; MRGX1-HEK293 calcium flux, Fluo-4, BAM8-22 antagonism; active compounds read low; actives 1.3% (n = 310,000); AID 588676; B-score at 10 µM;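 active = calcium-response B-score plate-corrected more than 3 library SD below zero, starting fluorescence within 5 deviations, no agonist response on first addition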;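 also: peak minus trough fluorescence over baseline after final BAM8-22 challenge near maximal dose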
MrgX1 PAM: human MrgX1 positive allosteric modulation, primary screen. AID 588675. actives 0.63% (n = 310,000). B-score at 10 µM. Q96LB2. MrgX1-HEK293, Fluo-4 calcium flux, FDSS; active compounds read high;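 active = plate-corrected calcium response at least 3 library SD above typical, normal starting fluorescence, not activating the receptor alone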;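 also: compound read alongside a low EC10 to EC30 dose of BAM8-22 agonist; peak minus trough fluorescence over baseline measured at the second addition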
RGS4 block valid: RGS4 inhibitor validation; shares compounds with RGS4 block; HEK293 M3R/RGS4, carbachol calcium Fluo-4 fluorescence; carbachol added at its EC20; 0 = buffer wells, 100 = carbachol control; calcium response, % at 10 µM; actives 65% (n = 1,700); AID 492999;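 active = duplicate-averaged calcium response above the buffer-only control mean plus 5 SD of those controls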;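 also: integrated fluorescence ratio F max minus min over baseline F0; higher response in RGS4-induced cells means RGS4 inhibition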
M3R Ca ctr: checks RGS4 inhibitor effects in non-induced HEK293 M3R cells; shares compounds with RGS4 block; carbachol calcium Fluo-4; submaximal (EC20) carbachol stimulus; buffer wells 0%, carbachol control wells 100%; activity (percent), % at 10 µM; actives 20% (n = 1,900); AID 493000; call rule not given here;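 also: RGS4 induction absent so cells express M3R without RGS4; higher means more calcium signal and flags a non-specific hit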
RGS4 inh ctr2: second RGS4 inhibitor counter-screen in uninduced cells lacking carbachol; shares compounds with RGS4 block; HEK293 M3R/RGS4 non-induced, Fluo-4 calcium, no carbachol; normalised: buffer wells 0%, carbachol wells 100%; calcium response (agonist-mode artifact), % at 10 µM; actives 22% (n = 1,900); AID 493001;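 active = duplicate-averaged calcium rise in uninduced cells above buffer wells' mean plus 5 SD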
Numbers stand for hits; . = inactive; / = no result shown. An excerpt weighted towards active compounds, which were near 3.5% of everything screened.

SMILES	RGS4 act	RGS4 block	MrgX1 agonist	MrgX1 antagonist	MrgX1 PAM	RGS4 block valid	M3R Ca ctr	RGS4 inh ctr2
Cc1ccc(-c2nn(-c3ccccc3)c3[nH]c(=O)c(CNCc4ccccc4)cc23)cc1	.	7.01	.	.	.	19.0%	.	18.5%
COc1ccc2o/c(=N\O)c(C(=O)Nc3ccc(C)cc3)cc2c1	.	11.8	/	/	/	14.5%	.	.
Cc1c(NC(=O)C2(c3ccc(Cl)cc3)CCCC2)c(=O)n(-c2ccccc2)n1C	.	.	.	.	.	/	/	/
CC(=O)N1CCc2cc(S(=O)(=O)NC(C)c3ccccc3)ccc21 (stereo not drawn)	.	.	.	.	.	.	.	.
Oc1c(Br)cc(Br)cc1C=Nc1ccc2c(c1)OCCO2	.	5.83	.	.	.	.	.	74.5%
COc1ccccc1C(=O)Nc1ccc2c(c1)nc(CCNC(=O)c1ccco1)n2C	.	.	.	.	.	/	/	/
COc1ccc(NC(=O)/C(C#N)=C\c2ccc(Br)o2)cc1	.	.	.	.	.	/	/	/
Cc1cc(N)n2nc(C)c(-c3ccc(Cl)cc3)c2n1	.	7.8	.	.	.	10%	.	.
CN(C)C1(CNC(=O)Nc2ccccc2)CCCCC1	.	4.67	.	.	.	.	.	.
CCCN(Cc1nnc(-c2ccccc2Cl)o1)C(=O)c1oc2ccccc2c1C	.	.	.	.	.	/	/	/
O=C(O)CN1C(=O)C(=O)N(Cc2ccc(Cl)cc2Cl)C1=O	.	.	.	.	.	/	/	/
COc1cccc(/C=C/c2[nH]c(=O)[nH]c(=O)c2[N+](=O)[O-])c1O	.	5.26	.	.	.	17.0%	.	.
CC(C)(C)Sc1ccc(/C=N/O)cc1[N+](=O)[O-]	.	6.81	.	.	.	10.0%	.	.
CCOC(=O)c1sc(N2C(=O)C(O)=C(C(=O)c3ccc(C)o3)C2c2cccc([N+](=O)[O-])c2)nc1C (stereo not drawn)	.	7.34	.	.	.	23.5%	.	.
COc1ccc(/C=C2/SC(=S)N(Cc3ccccc3)C2=O)cc1O	.	5	.	.	.	24%	.	20%
O=C(N/N=C/c1ccoc1)c1cccc(OC(F)(F)C(F)F)c1	.	.	.	.	.	/	/	/
CCOCCCNC(=O)CN1C(=O)COc2ccc(S(=O)(=O)N3CCCC3)cc21	.	.	.	.	.	/	.	.
COCCCNC(=S)N(CCCO)Cc1cc2cc3c(cc2[nH]c1=O)OCCO3	.	.	.	.	.	/	.	.
Cc1ccc(-c2ccc(C(=O)NCc3ccc(Cl)cc3)o2)c2ccccc12	.	4.8	.	.	.	.	.	16%
C[C@@H]1CCC[C@@]2(O[C@@H](CCO)C[C@H](O)[C@H]2O)O1	.	.	.	.	.	/	/	/
CCOc1ccc(NC(=O)C2CCN(S(=O)(=O)c3ccc4c(c3)C(C)(C)C(=O)N4C)CC2)cc1	.	.	.	.	.	/	/	/
O=C(CCN1CCCCC1)c1ccc2c(c1)OCCO2	.	.	.	.	.	.	.	.
CC(=O)Nc1ccc(Nc2cc(C)nc3c(-c4ccc(Cl)cc4)c(C)nn23)cc1	.	.	.	.	.	/	.	.
Cc1noc(NS(=O)(=O)c2ccc(N/C=C/C(=O)c3ccncc3)cc2)c1C	.	.	.	.	.	.	.	.
CCCCC1=CC2=C(c3ccco3)C(=O)C(C)(OC(=O)c3ccc(OC)cc3)C(=O)C2=CN1Cc1ccc(OC)cc1 (stereo not drawn)	.	.	/	/	/	/	/	/
SMILES	RGS4 act	RGS4 block	MrgX1 agonist	MrgX1 antagonist	MrgX1 PAM	RGS4 block valid	M3R Ca ctr	RGS4 inh ctr2
CN(C)S(=O)(=O)c1cccc(C(=O)NCCOC(=O)c2cc(F)c(F)cc2Cl)c1	.	.	.	.	.	/	/	/
Cc1cc(C)cc(-n2c3nc4ccccc4nc3c3c(=O)n(Cc4ccco4)cnc32)c1	.	5.87	.	.	.	11.5%	.	15.0%
CCC(=O)NCCc1nc2cc(NC(=O)c3ccco3)ccc2n1C	.	.	.	.	.	.	.	.
COc1ccccc1-c1cc(C(F)(F)F)nc(S(C)(=O)=O)n1	.	.	.	.	.	/	/	/
Cn1c(CC(=O)Nc2ccccc2Cl)nnc1SCC(=O)NC1CCCCC1	.	.	.	.	.	/	/	/
CN(C)Cc1nc2c(c(=O)[nH]1)C1(CCCCC1)Cc1ccccc1-2	.	.	.	.	.	/	/	/
CC(Oc1cccc(Cl)c1)C(=O)N(C)CC(=O)Nc1ccc(N2CCOCC2)cc1 (stereo not drawn)	.	.	.	.	.	/	/	/
COc1ccc(/C=C\C(=O)c2c(O)ccc3c(C)cc(=O)oc23)cc1OC	.	6.74	.	.	.	8.0%	.	.
O=C(NC(=S)NCCc1ccccc1)C1CCCCC1	.	.	.	.	.	/	/	/
CC1(C)Cc2c(c(N3CCCC3)nc3sc4c(N5CCNCC5)ncnc4c23)CO1	.	.	.	.	.	/	/	/
COC(=O)C(C)(C)ONC(=O)Nc1ccc(Br)cc1	.	.	.	.	.	/	/	/
O=C1COc2ccc(S(=O)(=O)N3CCCC3)cc2N1	.	.	.	.	.	/	/	/
O=C(COc1cc2oc(=O)cc(-c3ccccc3)c2cc1Cl)NCc1ccccn1	.	.	.	.	.	/	/	/
O=C(CSc1nnc(CNC(=O)c2ccc(F)cc2)o1)Nc1ccc2c(c1)OCCO2	.	.	.	.	.	/	/	/
N#C/C(=C\c1ccc([N+](=O)[O-])o1)C(=O)Nc1ccc(F)cc1	.	7	.	.	.	20%	.	.
S=c1[nH]nc(-c2cccs2)n1/N=C/c1c(Cl)cccc1Cl	.	11	.	.	.	17%	.	.
CCOc1ccc2[nH]cc(C(=O)NCc3ccccc3)c(=O)c2c1	.	.	.	.	.	/	/	/
COc1ccc(C(=O)C2C(c3ccc(-c4ccccc4[N+](=O)[O-])o3)NC(=O)NC2(O)C(F)(F)F)cc1 (stereo not drawn)	.	.	.	.	.	.	.	.

Source: PubChem
